Laboratory results reported in ChEMBL document CHEMBL5058577, “EUbOPEN Chemogenomics Library 2 (Multiplex)” (2022).

Tested on: Fibroblast
Experiment: Multiplex assay against human fibroblast
Assay type: toxicity, cell-based
In short: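 Live cells carried four stains from seeding: Hoechst33342, BioTracker Green Microtubule Cytoskeleton Dye, MitoTracker Red and Annexin V Alexa Fluor 680. They were imaged on a CQ1 microscope at 37°C and 5% CO2 after compound addition. Using CellPathfinder machine-learning gating, cells were split into Hoechst high-intensity objects or normal cells, normal cells into healthy, pyknosed or fragmented nuclei, and pyknosed cells into mitotic or apoptotic; tubulin, mitochondrial-mass and membrane-permeability phenotypes are per cents of healthy-nucleus cells.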

[1] = 12 h, 1 µM, compound concentration 1 uM, replicate 1
[2] = 12 h, 1 µM, compound concentration 1 uM, replicate 2
[3] = 12 h, 10 µM, compound concentration 10 uM, replicate 1
[4] = 12 h, 10 µM, compound concentration 10 uM, replicate 2
[5] = 24 h, 1 µM, compound concentration 1 uM, replicate 1
[6] = 24 h, 1 µM, compound concentration 1 uM, replicate 2
[7] = 24 h, 10 µM, compound concentration 10 uM, replicate 1
[8] = 24 h, 10 µM, compound concentration 10 uM, replicate 2
[9] = 48 h, 1 µM, compound concentration 1 uM, replicate 1
[10] = 48 h, 1 µM, compound concentration 1 uM, replicate 2
[11] = 48 h, 10 µM, compound concentration 10 uM, replicate 1
[12] = 48 h, 10 µM, compound concentration 10 uM, replicate 2

Cc1ccc(F)cc1C(=O)Nc1ccc(C(=O)N2Cc3cccn3Cc3ccccc32)c(Cl)c1 [LIXIVAPTAN]
Population Apoptotic (%) [1]: 40%
Population Fragmented Nuclei (%) [1]: 11%
Population Healthy Nuclei (%) [1]: 73%
Population Hoechst High Intensity Objects (%) [1]: 5%
Population Membrane Permeable-Phenotype (%) [1]: 0%
Population Mitochondria Different-Phenotype (%) [1]: 3%
Population Mitotic Cells (%) [1]: 59%
Population Normal (%) [1]: 94%
Population Pyknosed Nuclei (%) [1]: 15%
Population Tubulin-Different-Phenotype (%) [1]: 28%
Total Cell Count [1]: 186
Population Apoptotic (%) [2]: 50%
Population Fragmented Nuclei (%) [2]: 30%
Population Healthy Nuclei (%) [2]: 47%
Population Hoechst High Intensity Objects (%) [2]: 3%
Population Membrane Permeable-Phenotype (%) [2]: 1%
Population Mitochondria Different-Phenotype (%) [2]: 9%
Population Mitotic Cells (%) [2]: 50%
Population Normal (%) [2]: 96%
Population Pyknosed Nuclei (%) [2]: 21%
Population Tubulin-Different-Phenotype (%) [2]: 38%
Total Cell Count [2]: 117
Population Apoptotic (%) [3]: 34%
Population Fragmented Nuclei (%) [3]: 18%
Population Healthy Nuclei (%) [3]: 58%
Population Hoechst High Intensity Objects (%) [3]: 0%
Population Membrane Permeable-Phenotype (%) [3]: 2%
Population Mitochondria Different-Phenotype (%) [3]: 5%
Population Mitotic Cells (%) [3]: 65%
Population Normal (%) [3]: 99%
Population Pyknosed Nuclei (%) [3]: 23%
Population Tubulin-Different-Phenotype (%) [3]: 62%
Total Cell Count [3]: 137
Population Apoptotic (%) [4]: 31%
Population Fragmented Nuclei (%) [4]: 27%
Population Healthy Nuclei (%) [4]: 46%
Population Hoechst High Intensity Objects (%) [4]: 5%
Population Membrane Permeable-Phenotype (%) [4]: 6%
Population Mitochondria Different-Phenotype (%) [4]: 10%
Population Mitotic Cells (%) [4]: 68%
Population Normal (%) [4]: 94%
Population Pyknosed Nuclei (%) [4]: 25%
Population Tubulin-Different-Phenotype (%) [4]: 72%
Total Cell Count [4]: 179
Population Apoptotic (%) [5]: 50%
Population Fragmented Nuclei (%) [5]: 12%
Population Healthy Nuclei (%) [5]: 73%
Population Hoechst High Intensity Objects (%) [5]: 1%
Population Membrane Permeable-Phenotype (%) [5]: 1%
Population Mitochondria Different-Phenotype (%) [5]: 0%
Population Mitotic Cells (%) [5]: 50%
Population Normal (%) [5]: 98%
Population Pyknosed Nuclei (%) [5]: 14%
Population Tubulin-Different-Phenotype (%) [5]: 33%
Total Cell Count [5]: 172
Population Apoptotic (%) [6]: 32%
Population Fragmented Nuclei (%) [6]: 33%
Population Healthy Nuclei (%) [6]: 43%
Population Hoechst High Intensity Objects (%) [6]: 3%
Population Membrane Permeable-Phenotype (%) [6]: 5%
Population Mitochondria Different-Phenotype (%) [6]: 5%
Population Mitotic Cells (%) [6]: 67%
Population Normal (%) [6]: 96%
Population Pyknosed Nuclei (%) [6]: 23%
Population Tubulin-Different-Phenotype (%) [6]: 52%
Total Cell Count [6]: 126
Population Apoptotic (%) [7]: 25%
Population Fragmented Nuclei (%) [7]: 19%
Population Healthy Nuclei (%) [7]: 63%
Population Hoechst High Intensity Objects (%) [7]: 0%
Population Membrane Permeable-Phenotype (%) [7]: 2%
Population Mitochondria Different-Phenotype (%) [7]: 8%
Population Mitotic Cells (%) [7]: 75%
Population Normal (%) [7]: 99%
Population Pyknosed Nuclei (%) [7]: 17%
Population Tubulin-Different-Phenotype (%) [7]: 63%
Total Cell Count [7]: 142
Population Apoptotic (%) [8]: 51%
Population Fragmented Nuclei (%) [8]: 26%
Population Healthy Nuclei (%) [8]: 51%
Population Hoechst High Intensity Objects (%) [8]: 5%
Population Membrane Permeable-Phenotype (%) [8]: 11%
Population Mitochondria Different-Phenotype (%) [8]: 12%
Population Mitotic Cells (%) [8]: 48%
Population Normal (%) [8]: 94%
Population Pyknosed Nuclei (%) [8]: 22%
Population Tubulin-Different-Phenotype (%) [8]: 82%
Total Cell Count [8]: 174
Population Apoptotic (%) [9]: 63%
Population Fragmented Nuclei (%) [9]: 18%
Population Healthy Nuclei (%) [9]: 68%
Population Hoechst High Intensity Objects (%) [9]: 8%
Population Membrane Permeable-Phenotype (%) [9]: 0%
Population Mitochondria Different-Phenotype (%) [9]: 3%
Population Mitotic Cells (%) [9]: 36%
Population Normal (%) [9]: 91%
Population Pyknosed Nuclei (%) [9]: 13%
Population Tubulin-Different-Phenotype (%) [9]: 28%
Total Cell Count [9]: 181
Population Apoptotic (%) [10]: 50%
Population Fragmented Nuclei (%) [10]: 37%
Population Healthy Nuclei (%) [10]: 40%
Population Hoechst High Intensity Objects (%) [10]: 0%
Population Membrane Permeable-Phenotype (%) [10]: 4%
Population Mitochondria Different-Phenotype (%) [10]: 11%
Population Mitotic Cells (%) [10]: 50%
Population Normal (%) [10]: 99%
Population Pyknosed Nuclei (%) [10]: 21%
Population Tubulin-Different-Phenotype (%) [10]: 53%
Total Cell Count [10]: 111
Population Apoptotic (%) [11]: 70%
Population Fragmented Nuclei (%) [11]: 25%
Population Healthy Nuclei (%) [11]: 62%
Population Hoechst High Intensity Objects (%) [11]: 2%
Population Membrane Permeable-Phenotype (%) [11]: 0%
Population Mitochondria Different-Phenotype (%) [11]: 13%
Population Mitotic Cells (%) [11]: 29%
Population Normal (%) [11]: 97%
Population Pyknosed Nuclei (%) [11]: 11%
Population Tubulin-Different-Phenotype (%) [11]: 69%
Total Cell Count [11]: 149
Population Apoptotic (%) [12]: 73%
Population Fragmented Nuclei (%) [12]: 36%
Population Healthy Nuclei (%) [12]: 51%
Population Hoechst High Intensity Objects (%) [12]: 5%
Population Membrane Permeable-Phenotype (%) [12]: 6%
Population Mitotic Cells (%) [12]: 26%
Population Normal (%) [12]: 94%
Population Tubulin-Different-Phenotype (%) [12]: 78%
Total Cell Count [12]: 170
